A selection: hits, their analogues and other compounds. The true share with any hit is near 4.5%.
GPR7 antagonist = blocks human GPR7 receptor signaling; GPR7-expressing cells, fluorescence antagonist assay; inhibition, % at 4.4 µM; hit rate 1.1% among 290,000; AID 1861; in the data active = inhibition above about 16%, passing the limit was not always enough;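 note: cells stimulated with the agonist NPW; 0% = agonist with vehicle and 100% = vehicle without agonist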
Target sequence (P48145 whole entry, looked up): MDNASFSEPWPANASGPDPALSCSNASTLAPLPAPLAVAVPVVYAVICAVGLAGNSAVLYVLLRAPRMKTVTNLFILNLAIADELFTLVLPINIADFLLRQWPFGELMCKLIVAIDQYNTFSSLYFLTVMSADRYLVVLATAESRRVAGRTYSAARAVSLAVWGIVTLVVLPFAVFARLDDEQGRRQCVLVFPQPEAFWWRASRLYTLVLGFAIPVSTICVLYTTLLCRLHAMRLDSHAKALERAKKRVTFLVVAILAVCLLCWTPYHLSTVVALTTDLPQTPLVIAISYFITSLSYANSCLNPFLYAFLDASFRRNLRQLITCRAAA
TAAR1 antagonist = human TAAR1 antagonism; AID 624466; inhibition, % at 3 µM; Q96RJ0; hit rate 1.5% among 360,000; CHO RD-HGA16 TAAR1, Fluo-8 calcium fluorescence, antagonist;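 active = inhibition above a per-plate cutoff, the mean inhibition of test compounds on that plate plus 3 SD, cut at about 49% in these data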;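 note: 0% = DMSO plus EC80 beta-PEA response and 100% = DMSO alone without agonist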
Target sequence (Q96RJ0 whole entry, looked up): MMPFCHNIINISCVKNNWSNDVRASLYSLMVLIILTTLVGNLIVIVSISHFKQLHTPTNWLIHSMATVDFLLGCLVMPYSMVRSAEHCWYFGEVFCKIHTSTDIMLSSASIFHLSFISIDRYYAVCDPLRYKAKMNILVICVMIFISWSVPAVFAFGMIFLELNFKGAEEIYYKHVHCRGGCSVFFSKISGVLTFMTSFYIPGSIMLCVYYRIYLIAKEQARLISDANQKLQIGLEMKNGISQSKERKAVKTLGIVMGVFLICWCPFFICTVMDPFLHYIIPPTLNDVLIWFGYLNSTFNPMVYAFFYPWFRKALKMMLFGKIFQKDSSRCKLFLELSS
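test system = CHO RD-HGA16 cells bearing hTAAR1 | replication = singlicate | controls = DMSO-only wells and EC80 β-PEA-stimulated wells | reagent = EC80 β-phenethylamine stimulus | read-out basis = percent inhibition of PEA-evoked calcium signal, max/basal emission ratio | schedule = seeding 17-24 h prior, 75-min 37 °C, 30-min RT dye loading | signal = kinetic Fluo-8 calcium fluorescence measurement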
OX1R antag-1 = antagonists of human orexin 1 receptor (OX1R); inhibition, % at 6.6 µM; OX1R-expressing cells, FRET antagonist read-out; hit rate 1.8% among 330,000; O43613; in the data active = inhibition mostly above about 38%, no sharp cut-off; inactive = mostly below about 40%;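 note: 0% = agonist challenge alone and 100% = reference antagonist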
CHO parental Ca = counter-screen for OX1R antagonists: effect in parental CHO cells. parental CHO-K1, ATP-induced calcium, Fluo-8 fluorescence. inhibition, % at 5.6 µM. hit rate 0.63% among 330,000;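 active = inhibition above that plate's mean sample inhibition plus 3 SD, cut at about 26% in these data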;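 note: 0% = ATP-challenged DMSO wells and 100% = DMSO wells without ATP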
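Material – parental CHO cells · Reagent – ATP stimulus · Compound – single nominal dose of 5.6 µM per compound · Detection – Fluo-8 fluorescence · Read-out basis – percent inhibition of calcium signal · Controls – ATP-challenged DMSO wells low, unchallenged DMSO wells high · Repeats – no replicates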
TAAR1 ag = human TAAR1 agonism; Q96RJ0; CHO RD-HGA16 TAAR1, Fluo-8 calcium fluorescence; vehicle wells 0%, saturating PEA agonist 100%; activation, % at 3 µM; hit rate 0.99% among 360,000; AID 624467;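 active = activation above the mean activation of all test compounds in the run plus 3 SD, cut at about 38% in these data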
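Assay system – CHO-derived RD-HGA16 cells with stable Gα16 and human TAAR1 · Compound dosing – one-point dosing at 3 µM (nominal) · Incubation – 17-24 h seeding, 75 min 37 °C dye, 30 min RT · Measured by – kinetic Fluo-8 calcium fluorescence · Control set – DMSO vehicle as 0%, PEA at EC100 as 100% · Repeats – single well for each compound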
OX1R antag-2 = antagonists of human orexin 1 receptor | O43613 | CHO/OX1R cells, Fluo-8 calcium fluorescence, orexin A | inhibition, % at 5 µM | hit rate 0.43% among 330,000 | AID 434989;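 active = inhibition above its plate's threshold, mean inhibition of all tested compounds on the plate plus 3 SD, cut at about 37% in these data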;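 note: 0% = orexin A challenge wells and 100% = SB-334867-A antagonist wells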
* marks the source's active call; other numbers are inactive results; nt = no result given.

SMILES	GPR7 antagonist	TAAR1 antagonist	OX1R antag-1	CHO parental Ca	TAAR1 ag	OX1R antag-2
CCOC(=O)C1CSCCS(=O)(=O)N1Cc1ccc(F)cc1 (configuration not stated)	nt	-13	nt	nt	0	nt
CCOc1ccccc1NC(=O)c1ccc2[nH]c(C)c(C)c2c1	-18	1	73*	-22	-6	-16
O=C(O)c1cc(-c2ccccc2Cl)n(-c2cccc(Cl)c2)n1	0	-8	37*	-8	1	13
COc1ccccc1N1CCN(C(=O)c2cc(C)oc2C)CC1	-6	0	19	-6	9	-18
COC(=O)CCCn1c(C)cc(C(=O)CCl)c1C	8	12	23	-1	0	1
CC1(C(=O)Nc2ccc(F)cc2F)CCN1C(=O)CCC1CCCC1 (configuration not stated)	nt	-34	nt	nt	-1	nt
Cc1ccc(S(=O)(=O)N(C)c2ccc(OC(=O)CN3C(=O)NC4(CCCC4)C3=O)cc2)cc1	nt	12	18	-5	6	-24
Cc1oc(-c2ccccc2Cl)nc1CS(=O)CC(=O)NCCc1ccccc1 (configuration not stated)	3	-14	20	-22	38*	-43
CC(=O)c1ccc(NC(=O)c2cc(CC(C)C)on2)cc1	-9	-12	2	36*	-1	-7
CCOc1cc(/C=N/Nc2nnc(C)n2N)ccc1O	-10	-13	61*	-6	4	-15
Cc1ccc(N(C)S(=O)(=O)c2ccc3c(c2)CC(C)N3C(=O)C2CC2)cc1 (configuration not stated)	7	49*	4	-1	-1	-29
COc1cccc(CNc2ccc(S(=O)(=O)Nc3nccs3)cc2)c1O	17*	12	4	-6	8	-10
OC(Cc1ccccc1Br)c1ncc(-c2ccc(Cl)cc2)[nH]1 (configuration not stated)	nt	-9	nt	nt	2	nt
Cc1c(Cl)cccc1NC(=S)NCc1ccccc1	2	-1	8	-8	9	-12
COc1cccc(-c2nc(NCc3ccccc3)c3ccccc3n2)c1O	-17	5	37*	-1	0	-9
CC(C)(C)C(C(=O)NCc1ccccc1)N1CCN(C(=O)C2CCCO2)CC1 (configuration not stated)	nt	-3	nt	nt	2	nt
Cc1nc(SCc2nc3ccccc3[nH]2)c2oc3cc(Br)ccc3c2n1	nt	42	48*	-11	10	27
Nc1cc(C(=O)O)c(Oc2ccc(Cl)cc2Cl)cc1C(=O)O	-10	3	61*	-1	1	-10
c1ccc(CN2CCN(c3ncnc4c3[nH]c3ccccc34)CC2)cc1	0	47	33	46*	21	3
CCc1ccc([C@@H]2CC=C(C(=O)O)[C@H](c3ccccc3F)N2S(=O)(=O)c2ccc(C)cc2)cc1	nt	12	60*	-19	0	-7
CC(=O)N1CCc2c(sc(NC(=O)C3CCCN3S(=O)(=O)c3cccs3)c2C(N)=O)C1 (configuration not stated)	nt	-4	39*	-14	2	-5
CCn1c2ccccc2c2cc(NC(=O)CSc3nnc(-c4ccc(OC)c(OC)c4)n3N)ccc21	-9	3	74*	-32	16	9
CCc1cccc(CC)c1NC(=O)CO/N=C(\C)c1cccs1	11	4	12	0	1	-9
CC1=C(C(=O)Nc2cccc(C(=O)N3CCN(c4cccc(C(F)(F)F)c4)CC3)c2)SCCO1	8	56*	9	40*	8	62*
COc1ccc(C(=O)Nc2cccc(/C=C(\CCC(=O)O)c3nc4ccccc4s3)c2)cc1	-5	52*	22	-10	13	-12
SMILES	GPR7 antagonist	TAAR1 antagonist	OX1R antag-1	CHO parental Ca	TAAR1 ag	OX1R antag-2
Cc1nn(-c2ccccc2)c2nc(C(F)(F)F)[nH]c(=O)c12	-1	3	9	-9	0	-13
O=C(COC(=O)C1=COCCO1)Nc1cc(Cl)c(Cl)cc1Cl	nt	-1	4	-14	9	-14
O=C1NC[C@H](CCCCN2C[C@@H](Cc3ccccc3)N(CCC3CCCCC3)C(=O)C2=O)N(CCC2CCCCC2)C1=O	nt	-11	nt	nt	1	nt
CCn1c2ccccc2c2cc(CN3CCN(Cc4cc(OC)ccc4O)CC3)ccc21	3	0	50*	-10	2	22
Cc1cccc(OCCSc2nc3ncnc(N)c3[nH]2)c1	16*	10	20	-12	2	-10
COc1cc(/C=N/NC(=O)C2(O)c3ccccc3-c3ccccc32)ccc1O	-6	-4	7	-17	1	-24
O=C1Nc2ccccc2S/C1=C/c1cccs1	-12	-17	61*	-8	-2	-5
N#Cc1cc2c(=O)n3ccccc3nc2n(-c2ccc(Cl)cc2)c1=O	-18	0	49	-9	5	-12
Cn1c(=O)c(C(=O)Nc2ncccc2O)c(O)c2ccccc21	5	7	17	48*	6	27
CCc1cc(=O)oc2cc(C)cc(OC(C)C(=O)NCc3ccccn3)c12 (configuration not stated)	-2	-5	11	-15	1	-16
CCOC(=O)Cc1nnc(NC(=O)COc2ccc(C)cc2)s1	-1	-4	19	-2	38*	-12
COC(=O)[C@]12C[C@H](CC(=O)N3CCCCC3)C(=O)N(CCC3=CCCCC3)C1=C[C@H](COCc1ccccc1)O[C@@H]2C	nt	-15	nt	nt	-2	nt
O=C(NC1CCCCC1)c1ccc(Br)o1	-16	10	17	-12	1	-15
COc1ccc(CCNCc2cc(C)n(-c3ccc(OC)cc3)c2C)cc1	20	-1	-11	-17	45*	-36
COc1ccc(C(N)c2nccc3cc(OC)c(OC)cc23)cc1OC (configuration not stated)	-2	nt	73*	-14	nt	-41
COc1ccc(OC[C@@H](O)CNC(=O)c2cccc3c2C(=O)c2ccc(Cl)cc2S3(=O)=O)cc1	nt	35	42*	-35	25	-22
O=C(N/N=C/c1cc(Br)ccc1O)C(=O)Nc1ccccc1OC(F)(F)C(F)F	-9	39	31	-9	5	1
COc1ccc(NCc2cc3cc(OC)ccc3[nH]c2=O)cc1	-2	-31	47*	-22	0	-34
COc1ccccc1Cc1c(-c2cccc(Cl)c2)nc2ccc(C)cn12	nt	-4	nt	nt	1	nt
Nn1cnnc1N/N=C/c1ccc(Cl)c([N+](=O)[O-])c1	-15	12	61*	-26	5	-9
CN1C(=O)/C(=C/c2cccc(Cl)c2)Sc2ccc(C(=O)NCc3cccnc3)cc21	-1	51*	42	-3	10	-14

Screening data: PubChem BioAssay, The Scripps Research Institute Molecular Screening Center
